Source: PubChem
Sampled rows, rich in hits. Any-hit rate of the full collection: about 3%.
UBC13 polyUb – UBC13 polyubiquitin chain formation inhibitors, primary screen, biochemical, TR-FRET, uHTS; inhibition, % at 20 µM; actives 0.47% (n = 330,000); in the data active means inhibition above about 45%, passing the limit was not always enough; inconclusive means no clear call, values can overlap the other calls
Target sequence (P61088 whole entry, looked up): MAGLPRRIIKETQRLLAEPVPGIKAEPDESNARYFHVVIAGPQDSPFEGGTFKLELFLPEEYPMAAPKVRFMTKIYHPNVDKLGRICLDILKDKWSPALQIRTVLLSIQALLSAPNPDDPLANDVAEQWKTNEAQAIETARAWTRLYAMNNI
Exocytosis inh – LAMP-1 surface exposure blockers, TALL-104 cells – cell-based, flow cytometry, MLPCN library, primary screen. inhibition, % at 10 µM. actives 0.66% (n = 360,000). TALL-104 LAMP-1 surface exposure; cells stimulated with thapsigargin and PMA;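 active means inhibition above about 55%, limit read from the data; inconclusive means no clear call, values can overlap the other calls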
Apaf-1 inh – inhibitors of human Apaf-1 apoptosome, primary screen, biochemical, DEVD-Rh110 fluorescence, uHTS; Apoptotic protease-activating factor 1 (Homo sapiens), O14727; reconstituted apoptosome caspase-3 activity; inhibition, % at 20 µM; actives 0.71% (n = 330,000); AID 489030, 2010; active means inhibition of at least 40% at 20 µM;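 further: plate controls were DMSO wells for no effect and DEVD-CHO caspase inhibitor wells for full effect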
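Assay system – apoptosome proteins · Medium – Hepes buffer, pH 7.5 · Also added – cytochrome c with DEVD-Rh110 · Timing – 30 min compound preincubation, 50 min activation, room temperature · Detection – Rh110 fluorescence, excitation 480 nm, emission 540 nm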
hiPSC survival – enhancers of single-cell hiPSC survival, primary screen, ATPlite luminescence | actives 0.044% (n = 360,000) | survival enhancement, % at 20 µM | 100% = ROCK inhibitor wells, 0% = DMSO; in the data active means survival enhancement above about 18%;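 further: cells exposed to compounds for 16 hours before the ATP read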
MPTP block – mitochondrial permeability transition pore inhibitors, primary screen, biochemical, isolated mouse mitochondria, absorbance; AID 602449, 2012; actives 1.4% (n = 360,000); inhibition, % at 10 µM; Ca2+ swelling absorbance, 30 min;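 active means inhibition of 50% or more, scaled per plate between neutral and stimulator controls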;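 further: 0% = DMSO wells given calcium and 100% = 1 mM EGTA wells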
beta cell repl – inducers of MIN6 beta-cell proliferation, primary screen, ATP luminescence, uHTS. actives 0.29% (n = 330,000). proliferation, % at 10 µM. MIN6 cells proliferation, ATPlite luminescence, 48 h; cells starved in 0.2% serum; 100% = growth in 10% serum;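 active means compounds whose signal lies at least 3.5 SD above the mean of all wells on their plate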;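 further: 0% = DMSO-treated cells in low-serum medium and 100% = 10% serum control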
Casp3 counter – CASP3 inhibitor validation, counterassay for project on UBE2N polyubiquitination blockers, biochemical, one dose; actives 4% (n = 1,400); Recombinant caspase-3, Caspase-Glo 3/7 luminescence, 60 min; inhibition, % at 20 µM; shares compounds with UBC13 polyUb;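 active means mean inhibition across replicates above about 26%, limit read from the data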;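 further: plate controls were DMSO with caspase-3 for no effect and DMSO wells lacking enzyme for full effect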
Target sequence (P42574 whole entry, looked up): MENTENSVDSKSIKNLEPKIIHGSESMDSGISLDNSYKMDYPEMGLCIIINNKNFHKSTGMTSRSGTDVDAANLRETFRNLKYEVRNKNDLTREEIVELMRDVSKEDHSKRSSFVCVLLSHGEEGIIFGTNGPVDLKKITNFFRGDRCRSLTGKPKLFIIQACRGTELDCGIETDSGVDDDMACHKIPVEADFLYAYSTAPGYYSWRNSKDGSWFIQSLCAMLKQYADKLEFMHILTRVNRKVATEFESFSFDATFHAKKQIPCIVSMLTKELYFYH
UBC13 confirm – UBC13 polyubiquitination inhibitors, single-point retest, confirmation, biochemical, TR-FRET, single concentration | shares compounds with UBC13 polyUb | inhibition, % at 10 µM | actives 68% (n = 1,400); in the data active means inhibition above about 45%; inconclusive means no clear call, values can overlap the other calls
The depositor's hits bear a star; u = inconclusive; x = no result shown.

SMILES	UBC13 polyUb	Exocytosis inh	Apaf-1 inh	hiPSC survival	MPTP block	beta cell repl	Casp3 counter	UBC13 confirm
O=C(NCCc1cn2ccccc2n1)c1ccccc1F	0	-4	4	4	-2	-4	x	x
Cc1ccc(-c2csc(N3CCN(c4cc5c(cc4Cl)nc(C)n5CCN4CCCCC4)CC3)n2)cc1	46*	-3	22	0	0	-9	0	38
COc1ccc2nc(SCc3nc(N)nc(Nc4ccccc4)n3)[nH]c2c1	46*	-7	-4	0	0	-2	-3	38
CCOC(=O)CSc1nc2ccccc2c(=O)n1CCCCCC(=O)NCc1ccco1	47*	-3	12	-3	2	3	-1	47*
N#Cc1ccc(Nc2nc(-c3ccc(O)cc3O)cs2)cc1C(F)(F)F	68*	-3	15	0	24	-7	-1	55*
C#CCOCCOCCOCCNc1nc(N2CCN(C(=O)CCCCCCCCCCNC(=O)Cn3cc(CCCCCN)nn3)CC2)nc(N2CCN(C(=O)CCCCCCCCCCNC(=O)Cn3cc(C[C@@H](C)O)nn3)CC2)n1	114*	2	71*	0	-6	-7	-2	114*
CC(=O)OC1CC2(C)C(CCC2(O)C(C)=O)C2CCC3C(Cl)C(=O)CCC3(C)C12 (configuration not stated)	x	-13	x	1	1	x	x	x
CCCc1c(C(=O)Nc2ccc(F)cc2C)cnn1-c1ccccc1	5	-5	7	-1	2	2	x	x
CCOc1ccc(Nc2nc(NCC3CCCO3)c3ccccc3n2)cc1 (configuration not stated)	66*	11	21	-1	10	-6	0	86*
O=C(c1cccc(Cl)c1)N1CCCC(c2ccc(Cl)cc2)=N1	4	3	16	0	4	-4	x	x
O=C(COC(=O)c1cccc(-n2cnnn2)c1)c1ccc(F)c(F)c1	x	-5	x	1	0	x	x	x
CC(=O)c1ccc(Sc2ccc(C(C)=O)cc2)cc1	45*	-4	14	-1	1	-4	4	32
COCc1cc(=O)[nH]c(Nc2nc3ccc(C)cc3o2)n1	74*	-4	1	0	-2	-5	27*	89*
CC(=O)NC(c1cccc(F)c1)c1nc(-c2cccs2)cs1 (configuration not stated)	x	14	x	-2	0	x	x	x
Cc1cccc(N(C(=O)c2snc(C(N)=O)c2N)C(C(=O)NCC2CCCO2)c2c[nH]c3ccccc23)c1 (configuration not stated)	77*	16	11	0	0	1	4	81*
CSc1cccc(NC(=O)NNC(=O)C2CCN(S(=O)(=O)N(C)C)CC2)c1	0	-3	0	-1	0	6	x	x
N[C@@H](CO)c1cn([C@@H](Cc2cc3ccccc3[nH]2)C(=O)N2CCNCC2)nn1	101*	-7	37	-3	1	3	-2	107*
CCC1(C)NC(=O)N(CC(=O)N2CCC(Cc3ccccc3)CC2)C1=O (configuration not stated)	64*	-4	58*	0	-2	1	2	35
COc1ccc(C=NNC(=O)CCCC(=O)NN=Cc2ccc(OC)c(OC)c2)cc1OC	x	-9	x	5	-3	x	x	x
